Assay [1] has as its system MCF7. The assay can be described thus: Stimulation of human MCF7 cell proliferation up to 100 uM after 96 hrs by alamar blue assay relative to estradiol. The format is functional, cell-based. In a few lines: (§1)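 Compounds were given alone at 0.1, 1, 10 and 100 µM, and stimulation of proliferation was compared with estradiol at 1–100 pM. Cell proliferation assay as in an earlier report.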
In general terms: Resazurin is reduced to fluorescent resorufin, in cell work by metabolically active cells.

For assay [2], the system named is T47D. The assay can be described thus: Stimulation of human T47D cell proliferation up to 100 uM after 96 hrs by alamar blue assay relative to estradiol. The format is functional, cell-based. In a few lines: as §1
The subject of assay [3] is MCF7. The assay is described as follows: Antiestrogenic activity in human MCF7 cells assessed as drug level causing inhibition of 100 pM E2-enhanced cell proliferation to level equivalent to 50 pM E2 after 96 hrs by alamar blue assay. The format is functional. An outline of the steps:
(§2)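 Cells seeded at 1 × 10^4 per well in phenol red-free RPMI with 5% DCC-treated FBS. E2 was added from a 20 nM solution to give 100 pM and preincubated 1 h at 37 °C, 5% CO2. Compounds were then added at 0.1, 1, 10 and 100 µM for 96 h, with serially diluted tamoxifen as positive control. Antagonism was judged from cell populations. iEqE values were obtained by linear regression over four concentrations.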

Assay [4] concerns MCF7. The assay is described as follows: Antiestrogenic activity in human MCF7 cells assessed as drug level causing inhibition of 100 pM E2-enhanced cell proliferation to level equivalent to 10 pM E2 after 96 hrs by alamar blue assay. The format is functional. In a few lines:
as §2

Assay [5] has as its system MCF7. The assay can be described thus: Antiestrogenic activity in human MCF7 cells assessed as drug level causing inhibition of 100 pM E2-enhanced cell proliferation to level equivalent to 1 pM E2 after 96 hrs by alamar blue assay. The format is functional. In a few lines:
as §2

The test system of assay [6] is T47D. The assay is described as follows: Antiestrogenic activity in human T47D cells assessed as drug level causing inhibition of 100 pM E2-enhanced cell proliferation to level equivalent to 50 pM E2 after 96 hrs by alamar blue assay. The assay is classed as functional. In a few lines: as §2
The test system of assay [7] is T47D. The assay is described as follows: Antiestrogenic activity in human T47D cells assessed as drug level causing inhibition of 100 pM E2-enhanced cell proliferation to level equivalent to 10 pM E2 after 96 hrs by alamar blue assay. The format is functional. An outline of the steps: as §2
For assay [8], the system named is T47D. The assay can be described thus: Antiestrogenic activity in human T47D cells assessed as drug level causing inhibition of 100 pM E2-enhanced cell proliferation to level equivalent to 1 pM E2 after 96 hrs by alamar blue assay. The assay is classed as functional. In a few lines:
as §2

The test system of assay [9] is T47D. The assay is described as follows: Antiestrogenic activity in human T47D cells assessed as inhibition of E2-enhanced cell proliferation at 0.1 to 100 uM after 96 hrs by alamar blue assay. The assay is classed as functional. In a few lines: as §2

Activity calls are given as the source filed them. The calls are words filed in the database; no cut-off is given here.

As for `COc1cc([C@H]2OC[C@H]3[C@@H]2CO[C@@H]3c2cc(OC)c(O[C@@H]3O[C@H](CO)[C@@H](O)[C@H](O)[C@H]3O)c(OC)c2)cc(OC)c1O`, the outcome in the assay on MCF7 [1] and in the assay on T47D [2] was inactive. Further, the Activity was under 0.1 µM with MCF7 [3]; under 0.1 µM with MCF7 [4]; under 0.1 µM with MCF7 [5]; under 0.1 µM in the assay with T47D [6]; 19 µM in the assay on T47D [7]; over 100 µM in the assay on T47D [8].
With `Oc1ccc([C@H]2OC[C@H]3[C@@H]2CO[C@@H]3c2ccc(O)c(O)c2)cc1O`, the result in the assay with MCF7 [1] and in the assay on T47D [2] was inactive. The Activity with MCF7 [3] came to 0.2 µM; in the assay with MCF7 [4], 31 µM; in the assay on MCF7 [5], 94 µM; in the assay with T47D [6], 0.2 µM; with T47D [7], 26 µM; in the assay with T47D [8] it was 73 µM.
`COc1cc([C@H]2OC[C@H]3[C@@H]2CO[C@@H]3c2ccc(O[C@@H]3O[C@H](CO)[C@@H](O)[C@H](O)[C@H]3O)c(OC)c2)ccc1O`: the result in the assay with MCF7 [1] and in the assay on T47D [2] was inactive. The Activity in the assay on MCF7 [3] was under 0.1 µM; in the assay on MCF7 [4], under 0.1 µM; in the assay with MCF7 [5], under 0.1 µM; with T47D [6] it was under 0.1 µM; in the assay with T47D [7], under 0.1 µM; in the assay with T47D [8], over 100 µM. In addition, in the assay with T47D [9], the “inhibition (INH)” value is over 90%.
Turning to `COc1cc([C@H]2Oc3c(OC)cc(/C=C/CO)cc3[C@@H]2CO)ccc1O[C@@H]1O[C@H](CO)[C@@H](O)[C@H](O)[C@H]1O`, the result in the assay with MCF7 [1] and in the assay on T47D [2] was inactive. Further, the Activity in the assay with MCF7 [3] is 0.3 µM; in the assay on MCF7 [4] it was over 100 µM; in the assay with MCF7 [5] it was over 100 µM; in the assay with T47D [6] it was under 0.1 µM; in the assay on T47D [7], 63 µM; in the assay with T47D [8], over 100 µM.
As for `COc1cc(C[C@H](CO)[C@@H](CO[C@@H]2O[C@H](CO)[C@@H](O)[C@H](O)[C@H]2O)Cc2cc(OC)c(O)c(OC)c2)cc(OC)c1O`, the result with MCF7 [1] and with T47D [2] was inactive. Moreover, the Activity is under 0.1 µM with MCF7 [3]; 0.8 µM with MCF7 [4]; 93 µM with MCF7 [5]; 0.6 µM in the assay with T47D [6]; over 100 µM in the assay with T47D [7]; over 100 µM in the assay on T47D [8].
In the case of `COc1cc([C@H](O[C@@H]2O[C@H](CO)[C@@H](O)[C@H](O)[C@H]2O)[C@@H](CO)Oc2c(OC)cc(/C=C/CO)cc2OC)ccc1O`, the result in the assay with MCF7 [1] and with T47D [2] was inactive. Moreover, the Activity in the assay with MCF7 [3] was under 0.1 µM; in the assay with MCF7 [4] it was 6 µM; in the assay with MCF7 [5], over 100 µM; in the assay on T47D [6], under 0.1 µM; with T47D [7], over 100 µM; in the assay on T47D [8] it was over 100 µM. In addition, the “inhibition (INH)” value in the assay on T47D [9] is given as over 50%.
With `CCCc1ccc(O[C@@H]2O[C@H](CO)[C@@H](O)[C@H](O)[C@H]2O)c(OC)c1`, the result with MCF7 [1] and with T47D [2] was inactive. Also, the Activity in the assay with MCF7 [3] is under 0.1 µM; in the assay with MCF7 [4], under 0.1 µM; with MCF7 [5] it was 0.4 µM; with T47D [6], under 0.1 µM; in the assay on T47D [7], over 100 µM; with T47D [8] it was over 100 µM. The “inhibition (INH)” value in the assay on T47D [9] is on record as over 50%.
For `COc1cc(O)ccc1O[C@@H]1O[C@H](CO[C@@H]2OC[C@@H](O)[C@H](O)[C@H]2O)[C@@H](O)[C@H](O)[C@H]1O` [CAPPAROSIDE A], the outcome with MCF7 [1] and in the assay with T47D [2] was inactive. Further, the Activity was under 0.1 µM in the assay with MCF7 [3]; 0.3 µM in the assay on MCF7 [4]; over 100 µM in the assay with MCF7 [5]; under 0.1 µM with T47D [6]; over 100 µM in the assay on T47D [7]; over 100 µM in the assay with T47D [8]. For the same compound, the “inhibition (INH)” value with T47D [9] is listed as over 50%.
Consider `OC/C=C/c1ccc2c(c1)O[C@H](c1ccc(O)c(O)c1)[C@@H](CO)O2` [ISOAMERICANOL A], for which the result in the assay on MCF7 [1] and in the assay on T47D [2] was inactive. Besides, the Activity is under 0.1 µM in the assay with MCF7 [3]; 6 µM in the assay with MCF7 [4]; over 100 µM in the assay with MCF7 [5]; under 0.1 µM in the assay with T47D [6]; 9 µM in the assay with T47D [7]; over 100 µM with T47D [8].
With `COc1cc([C@H]2OC[C@H]3[C@@H]2CO[C@@H]3c2cc(OC)c(O)c(OC)c2)ccc1O[C@@H]1O[C@H](CO)[C@@H](O)[C@H](O)[C@H]1O` [ISOEUCOMMIN A], the outcome in the assay on MCF7 [1] and with T47D [2] was inactive. Besides, the Activity in the assay with MCF7 [3] is under 0.1 µM; with MCF7 [4] it was under 0.1 µM; in the assay with MCF7 [5] it was under 0.1 µM; in the assay on T47D [6], under 0.1 µM; in the assay on T47D [7], under 0.1 µM; in the assay with T47D [8], over 100 µM. In addition, the “inhibition (INH)” value in the assay with T47D [9] was over 90%.
For the compound `OC[C@H]1O[C@@H](Oc2cc([C@H]3OC[C@]4(O)[C@@H](c5ccc6c(c5)OCO6)OC[C@]34O)ccc2O)[C@H](O)[C@@H](O)[C@@H]1O` [KHAINAOSIDE A], the outcome in the assay on MCF7 [1] and with T47D [2] was inactive. Further, the Activity in the assay with MCF7 [3] is under 0.1 µM; in the assay on MCF7 [4] it was under 0.1 µM; with MCF7 [5] it was under 0.1 µM; in the assay on T47D [6], under 0.1 µM; with T47D [7], under 0.1 µM; in the assay on T47D [8] it was 3 µM.
In the case of `COc1cc(O)cc(OC)c1O[C@@H]1O[C@H](CO)[C@@H](O)[C@H](O)[C@H]1O` [LEONURISIDE], the outcome with MCF7 [1] and in the assay on T47D [2] was inactive. Moreover, the Activity with MCF7 [3] is under 0.1 µM; with MCF7 [4], under 0.1 µM; in the assay on MCF7 [5] it was over 100 µM; in the assay with T47D [6], 0.4 µM; with T47D [7], 39 µM; in the assay with T47D [8] it was over 100 µM.
As to `OC[C@@H]1Oc2ccc([C@H]3OC[C@H]4[C@@H]3CO[C@@H]4c3ccc(O)c(O)c3)cc2O[C@H]1c1ccc(O)c(O)c1` [PRINCEPIN], the result with MCF7 [1] and with T47D [2] was inactive. For the same compound, the Activity was determined as 0.3 µM in the assay on MCF7 [3]; 4 µM in the assay on MCF7 [4]; 7 µM in the assay with MCF7 [5]; 0.4 µM in the assay with T47D [6]; 1 µM with T47D [7]; 6 µM in the assay on T47D [8].
For the compound `C[C@@H](/C=C/[C@]1(O)[C@]2(C)CO[C@@]1(C)CC(=O)C2)O[C@@H]1O[C@H](CO)[C@@H](O)[C@H](O)[C@H]1O` [SPIONOSIDE B], the outcome in the assay with MCF7 [1] and with T47D [2] was inactive. For the same compound, the Activity in the assay with MCF7 [3] was under 0.1 µM; with MCF7 [4], under 0.1 µM; in the assay with MCF7 [5], 15 µM; in the assay with T47D [6], 0.2 µM; in the assay on T47D [7], 61 µM; with T47D [8] it was over 100 µM.
For `COc1cc([C@H]2OC[C@H]3[C@@H]2CO[C@@H]3c2cc(OC)c(O)c(OC)c2)cc(OC)c1O` [SYRINGARESINOL], the outcome with MCF7 [1] and in the assay on T47D [2] was inactive. For the same compound, the Activity with MCF7 [3] was 2 µM; in the assay on MCF7 [4], 4 µM; in the assay on MCF7 [5], 5 µM; with T47D [6], under 0.1 µM; in the assay with T47D [7], 1 µM; in the assay on T47D [8], 7 µM.
For the compound `COc1cc(O[C@@H]2O[C@H](CO)[C@@H](O)[C@H](O)[C@H]2O)ccc1O` [TACHIOSIDE], the outcome in the assay on MCF7 [1] and in the assay with T47D [2] was inactive. Further, the Activity in the assay with MCF7 [3] is under 0.1 µM; with MCF7 [4] it was 0.2 µM; in the assay with MCF7 [5], over 100 µM; in the assay with T47D [6], under 0.1 µM; in the assay with T47D [7], 10 µM; with T47D [8] it was over 100 µM.
As to `CC/C(=C(\c1ccccc1)c1ccc(OCCN(C)C)cc1)c1ccccc1` [TAMOXIFEN], the Activity was 0.1 µM in the assay with MCF7 [3]; 0.2 µM with MCF7 [4]; 0.4 µM in the assay on MCF7 [5]; 0.1 µM in the assay with T47D [6]; 0.7 µM in the assay on T47D [7]; 9 µM in the assay with T47D [8].
